Measured values from different studies.
Each line is one published result; the experiments were not run side by side.
Target: Serine/threonine-protein kinase TAO2 (TAOK2, Homo sapiens, UniProt Q9UL54)
Residues used in one study (Q9UL54 1-1235): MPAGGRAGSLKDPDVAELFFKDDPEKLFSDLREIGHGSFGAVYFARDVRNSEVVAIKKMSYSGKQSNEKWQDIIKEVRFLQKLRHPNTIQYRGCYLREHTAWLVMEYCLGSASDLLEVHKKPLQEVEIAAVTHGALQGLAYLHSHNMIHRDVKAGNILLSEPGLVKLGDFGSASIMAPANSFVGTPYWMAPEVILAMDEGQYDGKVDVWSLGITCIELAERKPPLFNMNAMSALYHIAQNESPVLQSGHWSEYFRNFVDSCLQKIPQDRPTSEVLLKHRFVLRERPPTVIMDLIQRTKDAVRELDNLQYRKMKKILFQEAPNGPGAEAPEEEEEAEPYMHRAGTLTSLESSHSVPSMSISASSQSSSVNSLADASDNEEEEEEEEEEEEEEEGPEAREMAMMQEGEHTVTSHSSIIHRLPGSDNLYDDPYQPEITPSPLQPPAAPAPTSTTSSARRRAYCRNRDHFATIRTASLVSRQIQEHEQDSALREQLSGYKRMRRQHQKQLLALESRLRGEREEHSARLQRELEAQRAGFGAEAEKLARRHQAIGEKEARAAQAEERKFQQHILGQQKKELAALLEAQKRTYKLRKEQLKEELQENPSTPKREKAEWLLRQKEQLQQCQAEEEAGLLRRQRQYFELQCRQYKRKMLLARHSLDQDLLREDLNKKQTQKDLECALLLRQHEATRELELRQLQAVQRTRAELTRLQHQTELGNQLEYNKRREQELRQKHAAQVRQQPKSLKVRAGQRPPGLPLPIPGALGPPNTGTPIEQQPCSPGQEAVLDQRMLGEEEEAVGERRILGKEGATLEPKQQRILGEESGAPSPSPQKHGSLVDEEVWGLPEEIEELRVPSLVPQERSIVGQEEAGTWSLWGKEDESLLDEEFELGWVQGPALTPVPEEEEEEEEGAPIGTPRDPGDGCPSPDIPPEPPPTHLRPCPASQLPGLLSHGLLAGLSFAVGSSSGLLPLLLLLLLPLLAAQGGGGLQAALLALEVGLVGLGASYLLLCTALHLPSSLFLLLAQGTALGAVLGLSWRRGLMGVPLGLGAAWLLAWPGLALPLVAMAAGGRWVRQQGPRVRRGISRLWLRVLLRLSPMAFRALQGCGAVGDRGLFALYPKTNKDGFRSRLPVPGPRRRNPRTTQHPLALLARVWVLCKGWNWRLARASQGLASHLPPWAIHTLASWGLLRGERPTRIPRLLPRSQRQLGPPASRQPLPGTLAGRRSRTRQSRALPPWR

| SMILES | observed | technique | tested at | remaining binding [%] |
| --- | --- | --- | --- | --- |
| O=C(NCCCN1CCOCC1)c1ccc(Nc2nccc(-c3cc4ccccc4s3)n2)cc1 | binding | competition with immobilised ligand | 1 µM | 80 |
| CNCc1ccccc1-c1csc([C@H](C)Nc2nc(C)nc3cc(OC)c(OC)cc23)c1 | cell-free assay | competition with immobilised ligand | 1 µM | 90 |
| CCN1CCN(Cc2ccc(C(=O)Nc3ccc(C)c(Oc4ccc5c(c4)CC(=O)N5)c3)cc2C(F)(F)F)CC1 | binding | competition with immobilised ligand | 1 µM | 100 |
| CCOC(=O)c1cc2cc(-c3cc(C(=O)NCc4ccc(C(=O)O)cc4)nn3C)ccc2[nH]1 | cell-free assay | competition with immobilised ligand | 0.1 µM | 90 |
| c1cnn2ncc(-c3ccnc(N4CCC45COC5)n3)c2c1 | binding |  | 1 µM | 71 |
| O=C(Nc1c[nH]nc1C(=O)NC1CCNCC1)c1cc(F)cc(F)c1 | binding | competition with immobilised ligand | 1 µM | 61 |
| F[C@@H]1CCN(c2nccc(-c3cnn4ncccc34)n2)C1 | binding |  | 1 µM | 100 |
| Cc1nc(C2CCN(C(=O)c3ccc(OC(F)(F)F)cc3N)CC2)c2ncc(N3CCN(C)CC3)cc2n1 | cell-free assay | competition with immobilised ligand | 1 µM | 100 |
| CN(c1nccc(-c2cnn3ncccc23)n1)C1CC1 | binding |  | 1 µM | 100 |
| O=C(O)[C@H]1[C@H](Cn2nnc3ccccc3c2=O)CC[C@@H]1C(=O)c1ccc(OCCC2CCOCC2)cc1 | cell-free assay | competition with immobilised ligand | 1 µM | 100 |
| c1cncc(-c2cccc(Nc3nccc(NC4CCCCC4)n3)c2)c1 | binding | competition with immobilised ligand | 10 µM | 94 |
| CN(CCCC(F)(F)F)c1nccc(-c2cnn3ncccc23)n1 | binding |  | 1 µM | 100 |
| O=S(=O)(NC1CCC(c2cc(F)ccc2F)(S(=O)(=O)c2ccc(Cl)cc2)CC1)C(F)(F)F (stereo not shown) | cell-free assay | competition with immobilised ligand | 1 µM | 100 |
| CN(C)c1nccc(-c2cnn3ncccc23)n1 | binding |  | 1 µM | 85 |
| O=C(NCCCN1CCOCC1)c1ccc(Nc2ncc(Cl)c(-c3ccc(Cl)s3)n2)cc1 | binding | competition with immobilised ligand | 1 µM | 69 |
| CN(C)c1nccc(-c2cnc3ncccn23)n1 | binding |  | 1 µM | 76 |
| COc1ccc2c(c1)O[C@H](c1ccc(OC)c(OC)c1)C[C@@H]2NC(=O)C1(c2ccc3c(c2)OC(F)(F)O3)CC1 | cell-free assay | competition with immobilised ligand | 1 µM | 98 |
| O=C(c1ccc(Nc2nccc(-c3cc4ccccc4s3)n2)cc1)N1CCC(N2CCCC2)CC1 | binding | competition with immobilised ligand | 1 µM | 71 |
| N[C@H]1CCN(c2nccc(-c3cnn4ncccc34)n2)C1 | binding |  | 1 µM | 52 |
| COc1ncc2cc3ccccc3nc2c1C#N | cell-free assay | competition with immobilised ligand | 5 µM | 93 |
| CN(C)C(=O)Cn1cc(-c2nc([C@@](C)(c3ccc(-c4cnc(N)nc4)cc3)C3CC3)no2)cn1 | cell-free assay | competition with immobilised ligand | 1 µM | 81 |
| COc1cnc(Nc2cccc(S(N)(=O)=O)c2)nc1N1CCN(c2ccccc2)CC1 | binding | competition with immobilised ligand | 1 µM | 86 |
